In ChEMBL document CHEMBL1155288, “Novel 1,2,3-thiadiazole derivatives as HIV-1 NNRTIs with improved potency: Synthesis and preliminary SAR studies” (Bioorg Med Chem, 2009):

Columns and labels:
[1] = Selectivity index, ratio of CC50 for human MT4 cells to EC50 for HIV2 ROD; assay type: toxicity, cell-based; conditions: read-out: Ratio CC50/EC50
Method in brief: (§1)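 Ratio CC50/EC50. CC50 comes from mock-infected MT-4 cells and EC50 from HIV-1 IIIB- or HIV-2 ROD-infected MT-4 cells, both from the same 5-day MTT plates.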

[2] = system: Human immunodeficiency virus 2; experiment: Antiviral activity against HIV2 ROD infected in human MT4 cells after 5 days by MTT assay; assay type: functional, organism-based; conditions: Human immunodeficiency virus 2, ISOLATE ROD, MT4, 120 h
Method in brief: (§2)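 MT-4 cells (6 × 10^5 cells/mL) infected with HIV-1 IIIB or HIV-2 ROD at 100–300 CCID50. Serial fivefold compound dilutions were tested in triplicate wells. Viability was read by MTT reduction at 540 and 690 nm on day 5, using the median OD of three wells. EC50 is the concentration giving 50% protection from viral cytopathic effect.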

[3] = Selectivity index, ratio of CC50 for human MT4 cells to EC50 for HIV1 3B; assay type: toxicity, cell-based; conditions: read-out: Ratio CC50/EC50; method in brief: as §1
[4] = system: Human immunodeficiency virus 1; experiment: Antiviral activity against HIV1 3B infected in human MT4 cells after 5 days by MTT assay; assay type: functional, organism-based; conditions: Human immunodeficiency virus 1, 3B, MT4, 120 h; method in brief: as §2
[5] = Cytotoxicity against human MT4 cells after 5 days by MTT assay; assay type: cell-based
Method in brief: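 Mock-infected MT-4 cells (6 × 10^5 cells/mL) received serial fivefold compound dilutions in triplicate wells, run in parallel with the infected series. After 5 days, viability was measured by MTT formazan absorbance at 540 and 690 nm, using the median OD of three wells. CC50 is the concentration reducing OD540 of the mock-infected control by 50%.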

| SMILES | selectivity ratio [1] | EC50 [2] | selectivity ratio [3] | EC50 [4] | CC50 at 120 h [5] |
| --- | --- | --- | --- | --- | --- |
| Cc1ccc2sc(NC(=O)CSc3snnc3-c3ccc(Br)cc3Br)nc2c1 | < 1 | > 23.6 µM | < 1 | > 23.6 µM | 23.6 µM |
| Cc1cccc(C)c1NC(=O)CSc1snnc1-c1ccc(Br)cc1Br | < 1 | > 199 µM | < 1 | > 199 µM | ≥ 199 µM |
| O=C(CSc1snnc1-c1ccc(Br)cc1Br)Nc1ccccc1[N+](=O)[O-] | ≥ 1 | > 236 µM | > 5840 | 0.04 µM | > 236 µM |
| Cc1ccccc1NC(=O)CSc1snnc1-c1ccc(Br)cc1Br | < 1 | > 202 µM | 381 | 0.52 µM | 202 µM |
| O=C(CSc1snnc1-c1ccc(Br)cc1Br)Nc1ccccc1F | < 1 | > 27.8 µM | > 195 | 0.14 µM | ≥ 27.8 µM |
| Cc1ccc(NC(=O)CSc2snnc2-c2ccc(Br)cc2Br)cc1 | < 1 | > 24 µM | 16 | 1.52 µM | 24 µM |
| O=C(CSc1snnc1-c1ccc(Br)cc1Br)Nc1ccccn1 | < 1 | > 42.4 µM | 36 | 1.17 µM | 42.4 µM |
| COC(=O)c1ccsc1NC(=O)CSc1snnc1-c1ccc(Br)cc1Br | ≥ 1 | > 228 µM | > 57 | 4.01 µM | > 228 µM |
| O=C(CSc1snnc1-c1ccc(Br)cc1Br)Nc1cccnc1Cl | ≥ 1 | > 240 µM | > 6460 | 0.0364 µM | > 240 µM |
| O=C(CSc1snnc1-c1ccc(Br)cc1Br)Nc1nccs1 | < 1 | > 87.8 µM | 19 | 4.53 µM | 87.8 µM |
| Cc1ccc(NC(=O)CSc2snnc2-c2ccc(Br)cc2Br)c([N+](=O)[O-])c1 | ≥ 1 | > 230 µM | > 2930 | 0.079 µM | > 230 µM |
| Cc1ccc(NC(=O)CSc2snnc2-c2ccc(Br)cc2Br)c(Br)c1 | ≥ 1 | > 216 µM | > 958 | 0.22 µM | > 216 µM |
| O=C(CSc1snnc1-c1ccc(Br)cc1Br)Nc1ccccc1 | < 1 | > 24.8 µM | 47 | 0.54 µM | 24.8 µM |
| O=C(CSc1snnc1-c1ccc(Br)cc1Br)Nc1ccccc1Cl | > 1 | ≥ 221 µM | > 2900 | 0.083 µM | > 241 µM |
| Cc1cccc(NC(=O)CSc2snnc2-c2ccc(Br)cc2Br)c1C | < 1 | > 241 µM | 166 | 1.44 µM | 241 µM |
| O=C(CSc1snnc1-c1ccc(Br)cc1Br)Nc1ccccc1Br | > 1 | 172 µM | > 1790 | 0.12 µM | > 222 µM |
| O=C(CSc1snnc1-c1ccc(Br)cc1Br)Nc1ccc(Cl)cc1 | < 1 | > 23.3 µM | 11 | 2.19 µM | 23.3 µM |
| CC(=O)c1ccc(NC(=O)CSc2snnc2-c2ccc(Br)cc2Br)c(Br)c1 | ≥ 1 | > 206 µM | > 3550 | 0.058 µM | > 206 µM |
